Results on four molecules are retold here after ChEMBL document CHEMBL1147726, “Prodrug forms of N-[(4-deoxy-4-amino-10-methyl)pteroyl]glutamate-gamma-[psiP(O)(OH)]-glutarate, a potent inhibitor of folylpoly-gamma-glutamate synthetase: synthesis and hydrolytic stability” (J Med Chem, 2006).

Series [1] has as its system CHO. Description: Cytotoxicity in RFC deficient 43-10 cells derived from CHO cells transfected with human RFC cDNA. The class given is functional, cell-based. The following applies: Cricetulus griseus. The procedure, abridged:
(§1)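 CHO-derived cells grown in RPMI 1640 medium and exposed continuously to compound for 72 h. Serial dilutions were made in DMSO. Viability was read with a CellTiter-Blue assay. IC50 was taken from dose-response curves over 1 nM to 1 µM.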

Series [2] can be described thus: Half life of hydrolysis rate in phosphate buffer at pH 8.0. Format: ADME. The procedure, abridged:
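Prodrug was diluted into 20 mM phosphate buffer, pH 8.0, containing 5% DMSO, with serial dilutions made in the same phosphate. Loss of the parent ester and formation of products were monitored over time by HPLC (UV at 254 and 310 nm). t = 0 is autosampler injection. Ester decay was fit to pseudo-first-order kinetics to give the half-life.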

The nature of series [3]: Half life of hydrolysis rate in RPMI-1640 medium at pH 8.0. Format: ADME. The gist of the method: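 Prodrug stock was diluted into RPMI-1640 cell medium (pH 8.0) and filtered, and disappearance of the ester was followed by HPLC with UV detection at 254 and 310 nm. t = 0 is the time the autosampler injected the sample. The half-life was determined from the HPLC data.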

Series [4] relates to CHO. The experiment in a line: Cytotoxicity against Pro3 cells derived from CHO cells with fully functional reduced folate carrier. The class given is cell-based. The following applies: Cricetulus griseus. The gist of the method:
as §1

Series [5] concerns CHO. Description: Cytotoxicity against R2 mutant cells derived from CHO cells with reduced expression of RFC. The class given is functional, cell-based. Conditions: Cricetulus griseus. The gist of the method:
as §1

Structures are written as SMILES. Bounds are passed on as bounds.

By IC50 is commonly meant the concentration at which inhibition is half-maximal. Lower therefore signals higher potency. Broadly, the half-life is how long it takes for the measured level to halve. A higher half-life goes with slow loss. As for `CN(Cc1cnc2nc(N)nc(N)c2n1)c1ccc(C(=O)NC(CCP(=O)(O)CC(CCC(=O)OCOC(=O)C(C)(C)C)C(=O)OCOC(=O)C(C)(C)C)C(=O)OCOC(=O)C(C)(C)C)cc1` (configuration not stated), the IC50 in series [1] is 250 nM; in series [4], 700 nM; in series [5], 350 nM. In addition, the half-life in series [2] was 8 h; in series [3], 3 h.
Consider `CN(Cc1cnc2nc(N)nc(N)c2n1)c1ccc(C(=O)NC(CCP(=O)(O)CC(CCC(=O)O)C(=O)O)C(=O)O)cc1` (configuration not stated), for which the concentration for half-maximal inhibition (IC50) in series [1], in series [4] and in series [5] was > 1000 nM throughout.
Take `COP(=O)(CCC(NC(=O)c1ccc(N(C)Cc2cnc3nc(N)nc(N)c3n2)cc1)C(=O)OCOC(=O)C(C)(C)C)CC(CCC(=O)OCOC(=O)C(C)(C)C)C(=O)OCOC(=O)C(C)(C)C` (configuration not stated): the IC50 is 800 nM in series [1], > 1000 nM in series [4] and > 1000 nM in series [5]. Further, the half-life in series [2] was 3 h; in series [3], 1 h.
For `COC(=O)CCC(CP(=O)(O)CCC(NC(=O)c1ccc(N(C)Cc2cnc3nc(N)nc(N)c3n2)cc1)C(=O)OC)C(=O)OC` (configuration not stated), the IC50 is 300 nM in series [1], 500 nM in series [4] and > 1000 nM in series [5]. The half-life in series [2] was > 100 h.
